Measured values of several laboratories.
Compare with care: the assays were run in different laboratories.
Target: Mitogen-activated protein kinase kinase kinase 9 (MAP3K9, Homo sapiens, UniProt P80192)

SMILES | test | setting | remaining binding [%]
C[C@H]1CCN(c2nccc(-c3cnn4ncccc34)n2)C1 | binding | 1 µM | 100
C[C@@H]1CN(c2ccc3ncc(-c4ccc5[nH]nc(C6CC6)c5c4)n3n2)C[C@H](C)O1 | binding, competition with immobilised ligand | 0.5 µM | 100
Nc1c(C(=O)NCc2ccc(C(=O)NCCCC3CCCCC3)cc2)cnn1-c1ccccc1 | cell-free assay, competition with immobilised ligand | 0.1 µM | 96
O=C(NCC1CCOCC1)c1n[nH]cc1NC(=O)c1c(F)cccc1F | binding, competition with immobilised ligand | 1 µM | 100
c1cncc(-c2cccc(Nc3nccc(NC4CCCCC4)n3)c2)c1 | binding, competition with immobilised ligand | 10 µM | 19
F[C@@H]1CCN(c2nccc(-c3cnn4ncccc34)n2)C1 | binding | 1 µM | 78
C=CC(=O)N1CCC(C(=O)NCC(=O)N2CCN(c3nc(-c4cnc(N)nc4C(F)F)nc(N4CCOCC4)n3)CC2)CC1 | binding, competition with immobilised ligand | 1 µM | 96
C[C@@H](c1ccc(-n2cnc3c(N)ncnc32)cc1)N1CCc2nn(C)c(Cc3ccccc3)c2C1=O | binding, competition with immobilised ligand | 0.1 µM | 95
O=C(c1ccc(Nc2ncc(Cl)c(-c3cc4ccccc4s3)n2)cc1)N1CCC(N2CCCC2)CC1 | binding, competition with immobilised ligand | 1 µM | 4.3
Cc1cnn2ncc(-c3ccnc(N(C)C)n3)c2c1 | binding | 1 µM | 100
O=C(NS(=O)(=O)c1ccc(NCC2CCOCC2)c([N+](=O)[O-])c1)c1ccc(N2CCN(Cc3ccc(C(F)(F)F)cc3-c3ccc(Cl)cc3)CC2)cc1Oc1cnc2[nH]ccc2c1 | cell-free assay, competition with immobilised ligand | 1 µM | 100
COc1cnc(Nc2cccc(S(N)(=O)=O)c2)nc1N1CCN(c2ccccc2)CC1 | binding, competition with immobilised ligand | 1 µM | 73
O=C(c1ccc(Nc2nccc(-c3cc4ccccc4s3)n2)cc1)N1CCC(N2CCCC2)CC1 | binding, competition with immobilised ligand | 1 µM | 27
CN(CCCC(F)(F)F)c1nccc(-c2cnn3ncccc23)n1 | binding | 1 µM | 88
COc1ncc2cc3ccccc3nc2c1C#N | cell-free assay, competition with immobilised ligand | 5 µM | 97
COc1cc(-c2cn(C3CCc4c(F)cccc4N(CC(F)(F)F)C3=O)nn2)ccc1-n1cnc(C)c1 (stereo not shown) | cell-free assay, competition with immobilised ligand | 1 µM | 100
O=C(c1ccc(Nc2ncc(Cl)c(-c3ccc(Cl)s3)n2)cc1)N1CCC(N2CCCC2)CC1 | binding, competition with immobilised ligand | 1 µM | 8.9
CCCCN(CCCC)C(=O)CN1C[C@@H](c2cc(OC)c3c(c2)OCO3)[C@H](C(=O)O)[C@H]1CC(C)(C)CCC | cell-free assay, competition with immobilised ligand | 1 µM | 98.8
CN(C)c1nccc(-c2cnn3ncccc23)n1 | binding | 1 µM | 100
Cc1cc(C)c(-n2ccn3nc(-c4cccnc4)cc23)cc1NC(=O)c1cc(C#N)cc(S(F)(F)(F)(F)F)c1 | cell-free assay, competition with immobilised ligand | 0.1 µM | 79.5
CC1CCCN1c1nccc(-c2cnn3ncccc23)n1 (stereo not shown) | binding | 1 µM | 100
C[C@@]1(Cc2ccc(C#N)cc2)C(=O)N(c2cc(Cl)cc(Cl)c2)c2ncc(C(=O)NC3(c4nc(C5CCC5)no4)CC3)n21 | cell-free assay, competition with immobilised ligand | 1 µM | 100
CNC(=O)[C@@H]1CC[C@@H](n2c(-c3ccc4cnccc4c3)nc3ccc(C(=O)NCc4cccc(C(N)=O)c4)cc32)C1 | binding, competition with immobilised ligand | 1 µM | 100
CC(=O)C1=C(C)N(c2cccc(C(F)(F)F)c2)C(=O)N[C@@H]1c1ccc(C#N)nc1 | cell-free assay, competition with immobilised ligand | 1 µM | 94
COc1ccnn2ncc(-c3ccnc(N(C)C)n3)c12 | binding | 1 µM | 91
